Assay outcomes from PubChem BioAssay.
In the library only some 2.6% were active in any assay of this set; here they are far more common.
Arbovirus inh: antivirals against arbovirus infection | arbovirus infection cell-based antiviral screen | inhibition, % at 10 µM | 200,000 compounds, 0.37% hits | AID 1251; in the data active = inhibition above about 30%
TNAP inh hiacc: TNAP (human) inhibition, high acceptor; P05186; purified TNAP, CDP-star luminescence, 1 M DEA; inhibition, % at 20 µM; 200,000 compounds, 0.03% hits; AID 1135;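 active = over 50% inhibition of tissue-nonspecific alkaline phosphatase at 20 µM in the single-dose screen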
Target sequence (P05186 whole entry, looked up): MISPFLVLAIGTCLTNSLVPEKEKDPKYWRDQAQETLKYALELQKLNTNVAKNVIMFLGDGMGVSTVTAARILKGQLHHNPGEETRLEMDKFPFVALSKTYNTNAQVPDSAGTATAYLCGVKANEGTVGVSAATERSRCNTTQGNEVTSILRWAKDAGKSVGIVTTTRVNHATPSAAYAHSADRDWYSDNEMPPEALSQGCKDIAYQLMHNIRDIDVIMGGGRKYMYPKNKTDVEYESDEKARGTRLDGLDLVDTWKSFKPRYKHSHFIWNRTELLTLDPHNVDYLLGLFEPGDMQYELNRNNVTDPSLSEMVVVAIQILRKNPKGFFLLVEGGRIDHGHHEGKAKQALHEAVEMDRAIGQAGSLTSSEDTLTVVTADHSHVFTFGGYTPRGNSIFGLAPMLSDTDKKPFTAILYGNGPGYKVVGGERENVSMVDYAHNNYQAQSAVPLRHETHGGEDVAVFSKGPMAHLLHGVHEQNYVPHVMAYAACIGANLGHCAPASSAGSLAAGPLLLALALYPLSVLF
WT yeast gro inh: growth inhibition of WT yeast, mitochondrial fusion screen | 190,000 compounds, 2.1% hits | inhibition, % at 10 µM | mitochondrial fusion phenotypic screen, WT strain; in the data active = inhibition above about 58%; tested in S. cerevisiae
TNAP inh noacc: TNAP (human) inhibition, acceptor-free conditions. P05186. purified TNAP, CDP-star luminescence, 30 min. inhibition, % at 20 µM. 200,000 compounds, 0.26% hits;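 active = tissue-nonspecific alkaline phosphatase inhibition above about 50% at 20 µM in the single-dose screen, limit read from the data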
TNAP act hiacc: activators of human TNAP at high phosphate acceptor concentration | P05186 | activation factor at 20 µM | purified TNAP, CDP-star luminescence, 1 M DEA, 30 min; stronger effect = higher value; 0 = EDTA background, 1 = DMSO-only activity | 200,000 tested, under 10 active;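 active = activation factor at least 2 at 20 µM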
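Measured by: Luminescent substrate turnover signal | Test system: Human TNAP | Input: TNAP 1/800 final | Dosing: 20 µM single point | Schedule: 30 min, room temperature | Controls: EDTA wells as negative control, DMSO wells as positive control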
Of the large screens only hits and unclear results are named; the others gave an inactive call.

Cc1c(C(=O)N2CCN(c3ccc(C(F)(F)F)cn3)CC2)oc2ccccc12	WT yeast gro inh 71
Nc1c(Cl)ncnc1N/N=C/c1ccccn1	none
C=CCSc1nnc(NC(=O)CSc2nc3ccccc3o2)s1	Arbovirus inh 36
N#CC1=C(N)C2=CCCC[C@H]2[C@H](c2ccc(Br)cc2)C1(C#N)C#N	WT yeast gro inh 68
Cc1cc(N/N=C/c2ccc(O)c(C)c2O)nc(-c2ccccc2O)n1	WT yeast gro inh 76
Cc1ccc(C(=O)c2c(NC(=O)c3cccnc3)sc3c2CCCC3)cc1	WT yeast gro inh 61
COCCNC(=O)C(=O)NNC(=O)c1ccccc1OC	none
Cc1cc(NC(=O)c2cc3n(n2)C(C(F)(F)F)CC(c2ccc(Cl)c(Cl)c2)N3)no1 (stereo not given)	none
CSc1ccccc1NC(=O)COc1ccccc1Cl	none
O=C(c1ccccc1)N1CCN(C(=S)NCc2ccc3c(c2)OCO3)CC1	none
CC1=NOC(=O)/C1=C/c1ccc(-c2ccc(Cl)cc2)o1	WT yeast gro inh 75
COc1ccc(NS(=O)(=O)c2ccc(N3CCCC3=O)cc2)cn1	none
COC(=O)c1ccc(NC(=O)CSc2ccccc2)cc1	none
CC(=O)NC1CC(C)(C)N(OC(C)=O)C(C)(C)C1	none
Cc1cccc(NC(=O)c2ccc(COc3cccc4ccccc34)o2)n1	none
Cc1ccc(CCNc2ccc3ccccc3c2)cn1	none (no result: TNAP inh hiacc, TNAP inh noacc, TNAP act hiacc)
Cc1cccc(NC(=O)CSc2nnnn2-c2ccc3c(c2)OCCO3)n1	none
Cn1c(=O)n(CCc2ccccc2)c(=O)c2c1nc1n2CCCN1CCc1ccccc1	WT yeast gro inh 67
O=C(Cc1c(O)c2ccccc2[nH]c1=O)NCc1cccc(F)c1	none
Cc1ccn2c(NC3CCCC3)c(-c3ccncc3)nc2c1	none
Cc1ccc(CN=c2c([N+](=O)[O-])nn(-c3cccc(Cl)c3)n2O)cc1	WT yeast gro inh 61
COc1ccccc1-c1nnc(SCC(=O)NCc2c(C)c(Cl)cc(C(C)C)c2O)o1	WT yeast gro inh 78
CCc1ccc(NC(=S)Nc2cccc3cnccc23)cc1	WT yeast gro inh 61
O=C1c2ccccc2C(=O)c2cc(S(=O)(=O)Nc3ccccc3)ccc21	WT yeast gro inh 72
CCC(=O)Nc1sc(Cc2ccccc2)c(C)c1C(N)=O	WT yeast gro inh 74
COc1ccc(S(=O)(=O)N2CCN(c3ccccc3OC)CC2)cc1OC	Arbovirus inh 49.5
c1ccc(C(c2ccccc2)c2nc(-c3cccnc3)no2)cc1	WT yeast gro inh 86
O=C(O)c1ccc(COc2ccc3ccccc3c2/C=C2/NC(=O)N(Cc3ccc(F)cc3)C2=O)cc1	Arbovirus inh 48
COC(=O)Nc1ccc(S(=O)(=O)N2CCC(C(=O)N(C)C3CCCCC3)CC2)cc1	Arbovirus inh 30.4
Cc1ccc(C(C)C)c(OCCNC(=S)Nc2cccc3ccccc23)c1	WT yeast gro inh 72.5
Cc1ccc(NC(=O)c2cc(N3C(=O)CCC3=O)ccc2N2CCOCC2)cc1	none
O=C(CS(=O)(=O)Cc1ccccc1)Nc1nc2ccccc2s1	Arbovirus inh 48
Cc1ccc(C)c(-n2cc(CN3CCCN(C=O)CC3)c(-c3ccccc3)n2)c1	none
CC(=O)NCCn1c(SCc2ccc(C)cc2)nc2ccccc2c1=O	WT yeast gro inh 65
COc1ccccc1S(=O)Cc1ccc(C(=O)NCCc2ccc(Cl)cc2)o1 (stereo not given)	none
CC(=O)C(=Nc1ccccc1Cl)NNc1ccc(Cl)cc1	WT yeast gro inh 60
Cc1ccc(-c2cc(-c3ccccc3[N+](=O)[O-])[nH]n2)c(O)c1	none
CN(C)CCNC(=O)C12CC3(C)CC(C)(CC(C)(C3)C1)C2	none
Cc1nc(NC2=NCN(Cc3ccccc3)CN2)nc2ccccc12	none (no result: Arbovirus inh, WT yeast gro inh)
O=C(/C=C/c1cccc(Cl)c1)N1CCC(Cc2ccccc2)CC1	WT yeast gro inh 65
COc1ccccc1-n1cc(CN2CCN(C3CCCCC3)C(CCO)C2)cn1 (stereo not given)	none
CCOc1ccc(NS(=O)(=O)c2cc(OC)ccc2OC)cc1	none
COc1ccc(C(=O)Nn2c(SCc3cccc([N+](=O)[O-])c3)nc3ccccc3c2=O)cc1	none
COc1ccccc1CNC(=O)c1ccccc1OCc1ccc(F)cc1	WT yeast gro inh 67
CCc1c(C)nc(SCC(=O)c2cccs2)c(C#N)c1C	WT yeast gro inh 86
Cc1ccc([N+](=O)[O-])cc1NC(=S)NC(=O)CC(C)(C)C	WT yeast gro inh 68
C=CCNC(=S)N(Cc1ccccc1)Cc1ccccc1	none
CCc1ccc(CCC(=O)Nc2ccccc2C(=O)O)o1	Arbovirus inh 38, WT yeast gro inh 77
Oc1ccc(F)cc1-c1cc(-c2ccc3c(c2)OCCO3)n[nH]1	Arbovirus inh 31.5
Cc1ccc(N(CC(O)Cn2c3ccccc3c3ccccc32)S(C)(=O)=O)c(C)c1 (stereo not given)	WT yeast gro inh 67
Cc1cc(C)cc(N2C(=O)C3C4C=CC(C4)C3C2=O)c1 (stereo not given)	none
S=c1[nH]c(-c2ccccc2)cn1/N=C/c1ccccc1Br	WT yeast gro inh 68
COc1ccc(-c2nc(NC(C)=O)sc2-c2ccc(OC)cc2)cc1	none
O=C(Cn1ncc2c1-c1ccccc1OC2)Nc1ccc(Cl)cn1	none
COCCNC(=S)N/N=C(\C)c1ccc(OC)cc1	none
Cc1ccc2nc(N(CCCN(C)C)C(=O)c3ccc(Br)s3)sc2c1	WT yeast gro inh 90
O=C(Nc1ccc2c(c1)nc1n2CCN(Cc2ccccc2)C1)c1cccs1	WT yeast gro inh 63
COC(=O)Nc1ccc(S(=O)(=O)N2CCC(C(=O)N3CCCC(C)C3)CC2)cc1 (stereo not given)	none
CC(C)c1ccc(NC(=S)NCc2ccc3c(c2)OCO3)cc1	WT yeast gro inh 67
Cc1ccc(/C=N/n2c(-c3ccco3)n[nH]c2=S)s1	none
CC(C)(C)n1nnnc1C(c1cccs1)N(Cc1ccccc1)Cc1cccnc1 (stereo not given)	none
O=C(c1cc2ccccc2o1)N1CCN(c2ccccc2Cl)CC1	WT yeast gro inh 75
CCOC(=O)c1c(C)c(C(=O)N2CCN(c3ccc(F)cc3)CC2)c(C)n1C	none
CN(C)S(=O)(=O)c1cccc(C(=O)NCC2CCCO2)c1 (stereo not given)	WT yeast gro inh 97
Cc1ccc(-n2cccc2/C=C2\C(=N)N3N=C(c4ccco4)SC3=NC2=O)cc1	Arbovirus inh 46
S=C(NCCSCc1ccc(Cl)cc1)Nc1ccccc1	WT yeast gro inh 79
Cn1c(=O)n(CCc2ccccc2)c(=O)c2c1nc1n2CCCN1Cc1ccccc1	none
CN(C)S(=O)(=O)c1cccc(NC(=O)c2ccc(N3CCOCC3)c([N+](=O)[O-])c2)c1	none
CNc1oc(C)nc1S(=O)(=O)c1ccc(C)cc1	WT yeast gro inh 68
OC(COc1ccccc1)Cn1c2ccccc2c2ccccc21 (stereo not given)	WT yeast gro inh 80
